# Data taken from ChEMBL document CHEMBL3228025, “Synthesis and analgesic activities of some (4-substituted phenyl-1-piperazinyl)alkyl 2-aminobenzoates and 2-aminonicotinates” (J Med Chem, 1979).
# What was measured:
# [1] = Acute toxicity in po dosed CD1 mouse after 7 days; format: organism-based; conditions: in vivo
# Procedure, shortened: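 Male CD1 mice, 20 ± 2 g, oral dosing at 10 mL/kg as an aqueous solution or suspension in 1% Tween 80 in distilled water. At least 10 animals per dose level, observed for 7 days. Oral LD50 calculated by the Litchfield–Wilcoxon method.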
# [2] = test system: Rattus norvegicus; assay: Antiinflammatory activity in po dosed CD1 rat assessed as inhibition of carrageenan-induced paw edema administered 1 hr prior to carrageenan challenge measured after 3 hrs
# [3] = test system: Mus musculus; assay: Analgesic activity in po dosed OF1 mouse assessed as dose required to double paw licking reaction time after 30 mins by hot plate test; format: functional; conditions: 0.5 h
# Procedure, shortened: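 Male OF1 mice, 20 ± 2 g, given oral doses at several levels in 1% Tween 80 at 10 mL/kg, at least 10 per dose. After 30 min each mouse was placed on a metal plate at 56 °C and paw-licking latency was recorded. ED2 (dose doubling latency) was read graphically, with SEM and Dunnett's t versus controls.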
# [4] = test system: Mus musculus; assay: Analgesic activity in po dosed CD1 mouse assessed as inhibition of acetic acid-induced writhing administered 30 mins prior to acetic acid challenge measured after 15 mins; format: functional
# Procedure, shortened: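 Male CD1 mice, 20 ± 2 g, randomly grouped and dosed orally at several levels (10 mL/kg, 1% Tween 80 vehicle), with at least two groups of six per dose. After 30 min, 0.6% acetic acid was given ip at 10 mL/kg, and writhes were counted per group over 15 min. ED50 (dose halving writhes) was read graphically, with no SEM computed.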
SMILES,LD50 at 168 h [1] [mg/kg],ED40 [2] [mg/kg],ED2 [3] [mg/kg],ED50 [4] [mg/kg]
O=C(OCCN1CCN(c2ccccc2)CC1)c1ccccc1Nc1ccnc2cc(OC(F)(F)F)ccc12,1300,40,300,24
Cc1cccc(Nc2ccccc2C(=O)OCCN2CCN(c3ccccc3)CC2)c1C,4000,> 50,–,90
Cc1cc(Nc2ccccc2C(=O)OCCN2CCN(c3ccccc3)CC2)c2ccc(Cl)cc2n1,4000,> 200,300,110
O=C(OCCN1CCN(c2cccc(Cl)c2)CC1)c1ccccc1Nc1ccnc2cc(Cl)ccc12,4000,> 100,60,10
O=C(OCCN1CCN(c2ccccc2)CC1)c1ccccc1Nc1cccc(C(F)(F)F)c1,> 2000,100,–,400
COc1ccc(N2CCN(CCOC(=O)c3ccccc3Nc3ccnc4cc(Cl)ccc34)CC2)cc1,–,45,> 300,200
O=C(OCCN1CCN(c2cccc(SC(F)(F)F)c2)CC1)c1ccccc1Nc1ccnc2cc(SC(F)(F)F)ccc12,–,180,200,60
Cc1ccc(Cl)cc1N1CCN(CCOC(=O)c2ccccc2Nc2ccnc3cc(C(F)(F)F)ccc23)CC1,3000,65,> 300,20
O=C(OCCN1CCN(c2cccc(C(F)(F)F)c2)CC1)c1ccccc1Nc1ccnc2cc(Cl)ccc12,–,40,150,24
O=C(OCCN1CCN(c2cccc(Cl)c2)CC1)c1cccnc1Nc1cccc(SC(F)(F)F)c1,> 4000,> 300,–,100
O=C(OCCN1CCN(c2cccc(SC(F)(F)F)c2)CC1)c1ccccc1Nc1ccnc2cc(C(F)(F)F)ccc12,3750,30,> 300,8
O=C(OCCN1CCN(c2cccc(Cl)c2)CC1)c1ccccc1Nc1ccnc2c(C(F)(F)F)cccc12,> 3000,100,> 300,18
O=C(OCCN1CCN(c2cccc(C(F)(F)F)c2)CC1)c1cccnc1Nc1cccc(SC(F)(F)F)c1,> 4000,> 50,–,250
Cc1c(Cl)cccc1Nc1ncccc1C(=O)OCCN1CCN(c2cccc(C(F)(F)F)c2)CC1,> 4000,> 100,–,200
O=C(OCCN1CCN(c2cccc(C(F)(F)F)c2)CC1)c1ccccc1Nc1cccc(SC(F)(F)F)c1,> 4000,> 50,–,300
O=C(OCCN1CCN(c2cccc(C(F)(F)F)c2)CC1)c1ccccc1Nc1ccnc2c(C(F)(F)F)cccc12,> 3000,120,100,40
O=C(OCCN1CCN(c2cccc(Cl)c2)CC1)c1ccccc1Nc1ccnc2cc(C(F)(F)F)ccc12,> 4000,30,150,9
O=C(OCCN1CCN(c2cccc(OC(F)(F)F)c2)CC1)c1ccccc1Nc1ccnc2cc(C(F)(F)F)ccc12,3500,50,> 300,20
O=C(OCCN1CCN(c2cccc(Cl)c2)CC1)c1ccccc1Nc1cccc(SC(F)(F)F)c1,2000,> 50,–,> 400
O=C(OCCN1CCN(c2ccccc2)CC1)c1ccccc1Nc1ccnc2c(Cl)cccc12,> 4000,300,> 250,80
O=C(OCCN1CCN(c2ccccc2)CC1)c1ccccc1Nc1ccnc2cc(SC(F)(F)F)ccc12,–,100,300,9

SMILES,LD50 at 168 h [1] [mg/kg],ED40 [2] [mg/kg],ED2 [3] [mg/kg],ED50 [4] [mg/kg]
O=C(OCCCN1CCN(c2ccccc2)CC1)c1ccccc1Nc1ccnc2cc(Cl)ccc12,2000,50,250,60
O=C(OCCN1CCN(c2ccccc2)CC1)c1ccccc1Nc1ccnc2cc(C(F)(F)F)ccc12,2500,40,300,30
O=C(OCCN1CCN(c2cccc(C(F)(F)F)c2)CC1)c1ccccc1Nc1ccnc2cc(OC(F)(F)F)ccc12,1500,43,150,20
Cc1c(N(C)C)c(=O)n(-c2ccccc2)n1C [AMINOPYRINE],800,60,250,40
O=C(OCCN1CCN(c2cccc(OC(F)(F)F)c2)CC1)c1ccccc1Nc1ccnc2cc(OC(F)(F)F)ccc12,3500,75,> 300,70
CC(CN1CCN(c2ccccc2)CC1)OC(=O)c1ccccc1Nc1ccnc2cc(Cl)ccc12 (stereo not given),> 2000,300,200,63
O=C(OCCN1CCN(c2cccc(SC(F)(F)F)c2)CC1)c1ccccc1Nc1ccnc2cc(Cl)ccc12,3000,30,200,120
Cc1ccc(Cl)cc1N1CCN(CCOC(=O)c2ccccc2Nc2ccnc3cc(Cl)ccc23)CC1,> 4000,30,> 300,15
O=C(OCC(O)CO)c1ccccc1Nc1ccnc2cc(Cl)ccc12 (stereo not given) [GLAFENINE],–,30,> 600,56
O=C(OCCN1CCN(c2cccc(OC(F)(F)F)c2)CC1)c1ccccc1Nc1ccnc2cc(Cl)ccc12,4000,50,> 300,120
O=C(OCCN1CCN(c2ccccc2)CC1)c1ccccc1Nc1cccc(OC(F)(F)F)c1,2000,150,–,> 400
O=C(OCCN1CCN(c2cccc(SC(F)(F)F)c2)CC1)c1ccccc1Nc1ccnc2c(C(F)(F)F)cccc12,> 3000,> 100,200,6
O=C(OCCN1CCN(c2cc(C(F)(F)F)cc(C(F)(F)F)c2)CC1)c1ccccc1Nc1ccnc2cc(C(F)(F)F)ccc12,4000,80,> 300,20
O=C(O)c1ccccc1Nc1ccnc2cc(C(F)(F)F)ccc12,1000,–,> 600,18
O=C(OCCN1CCN(c2ccccc2)CC1)c1ccccc1Nc1ccnc2c(C(F)(F)F)cccc12,3000,64,> 300,35
O=C(OCCN1CCN(c2cccc(C(F)(F)F)c2)CC1)c1ccccc1Nc1ccnc2cc(C(F)(F)F)ccc12 [ANTRAFENINE],4000,40,30,6
O=C(OCCN1CCN(c2cccc(Cl)c2)CC1)c1ccccc1Nc1ccnc2cc(OC(F)(F)F)ccc12,4000,85,300,20
O=C(OCCN1CCN(c2ccccc2)CC1)c1ccccc1Nc1ccnc2cc(Cl)ccc12,4250,120,200,75
Cc1ccc(C)c(N2CCN(CCOC(=O)c3ccccc3Nc3ccnc4cc(Cl)ccc34)CC2)c1,4000,120,300,22
O=C(OCCN1CCN(c2ccc(Cl)cc2)CC1)c1ccccc1Nc1ccnc2cc(Cl)ccc12,> 2000,100,> 300,80
